Measured values published in ChEMBL document CHEMBL1139507, “Application of phosphoramidate pronucleotide technology to abacavir leads to a significant enhancement of antiviral potency” (J Med Chem, 2005).
Several values for one entry are separate records, joined by “and”; a condition that tells them apart may be missing. Identical values can stand only once.

Tests used:
[1] = Time of maximum concentration was observed in monkey after oral dosage; type: ADME, organism-based; conditions: cercopithecidae, in vivo
Outline: (§1)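 Female cynomolgus monkeys (three, 2.0-3.2 kg) received the succinate salt at 11.5 mg/kg (17.3 µmol/kg), 2.3 mg/mL in 10% DMSO/90% saline, 5 mL/kg, iv on day 1 and orally on day 8 (1-week washout); fasted overnight to ~4 h postdose. Serial plasma to 24 h, acetonitrile deproteination, LC/MS/MS of prodrug, alaninyl-ABC-MP, ABC-MP, ABC, CBV; noncompartmental analysis.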

[2] = Terminal elimination half-life in monkey after administration of intravenous dosage; type: ADME, organism-based; conditions: cercopithecidae, in vivo; outline: as §1
[3] = Oral bioavailability in monkey after oral dosage; type: ADME, organism-based; conditions: cercopithecidae, in vivo; outline: as §1
[4] = Area under the plasma concentration-time curve in monkey after administration of intravenous dosage; type: ADME; conditions: cercopithecidae; outline: as §1
[5] = Area under the plasma concentration-time curve in monkey after peroral dosage; type: ADME; conditions: cercopithecidae, po; outline: as §1
[6] = Total plasma clearance in monkey after administration of intravenous dosage; (n=3); type: ADME, organism-based; conditions: cercopithecidae; outline: as §1
[7] = Apparent half life value in monkey after oral dosage; type: ADME, organism-based; conditions: cercopithecidae, in vivo, read-out: T1/2 app (converted); outline: as §1
CCRF-CEM [8] = assay: Cytostatic concentration required to inhibit CEM cell proliferation; type: functional; conditions: Homo sapiens
CCRF-CEM [9] = assay: Intracellular concentration of metabolites (CBVMP +alaninyl-ABCMP) from 11-13 hrs in CEM cells after incubation with the compound (10 uM); type: functional, cell-based; conditions: Homo sapiens
Outline: (§2)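 CEM T4 lymphocytes seeded at (2-4) × 10⁵ cells/mL in RPMI-1640 with 10% fetal calf serum, 2 mM L-glutamine, 0.075% NaHCO₃. They were exposed 24 h to 10 µM [³H]abacavir or 1.1 µM ³H-ProTide (5 µCi/5 mL), washed twice in cold medium, and extracted with cold methanol/water 60:40. Metabolites were separated by SAX HPLC, (NH₄)H₂PO₄ pH 5.0 gradient 0.005-0.30 M, with fractions by retention time in min. Results are pmol/10⁹ cells.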

Human alphaherpesvirus 1 [10] = assay: Effective concentration against thymidine kinase deficient herpes simplex virus (HSV-1) in B2006 strain; conditions: Human alphaherpesvirus 1, B2006
[11] = Area under the plasma concentration-time curve in monkey after intravenous dosage; type: ADME; conditions: cercopithecidae; outline: as §1
[12] = system: Human immunodeficiency virus 2; assay: Ratio of CC50 to that of EC50 against human immunodeficiency virus type 2 in CEM cells; type: functional, CCRF-CEM
Hepatitis B virus [13] = assay: Effective concentration against hepatitis B virus in Hep G2.2.15 cells; type: functional, organism-based; conditions: HepG2 2.2.15
Outline: (§3)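 Anti-HBV activity assayed in HepG2 2.2.15 human hepatoma cells, which constitutively produce HBV; EC50 = 50% effective concentration.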

CCRF-CEM [14] = assay: Intracellular concentration of metabolites (CBVDP) from 19-21 hrs in CEM cells after incubation with the compound (10 uM); type: functional, cell-based; conditions: Homo sapiens; outline: as §2
[15] = Terminal elimination half-life in monkey after intravenous dosage; NA=not applicable; type: ADME, organism-based; conditions: cercopithecidae, in vivo; outline: as §1
C3H/3T3 = assay: Cytostatic concentration required to inhibit C3H/3T3 cell proliferation; type: functional; conditions: Mus musculus
HepG2 [16] = assay: Cytostatic concentration required to inhibit Hep G2.2.15 cell proliferation; type: functional, Homo sapiens
Outline: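 Growth inhibition of HepG2 2.2.15 human hepatoma cells (constitutively HBV-producing) measured; CC50 = 50% cytostatic concentration.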

CCRF-CEM [17] = assay: Intracellular concentration of metabolites (ABCMP) from 6-8 hrs in CEM cells after incubation with the compound (10 uM); type: functional, cell-based; conditions: Homo sapiens; outline: as §2
[18] = system: Moloney murine sarcoma virus; assay: Effective concentration against murine moloney sarcoma virus in C3H/3T3 cells; type: functional, organism-based
[19] = system: Human immunodeficiency virus 1; assay: Ratio of CC50 to that of EC50 against human immunodeficiency virus type 1 in CEM cells; type: functional, CCRF-CEM
[20] = system: Human immunodeficiency virus 1; assay: Effective concentration against human immunodeficiency virus type 1 in PBL cells; type: functional, organism-based; conditions: Human immunodeficiency virus 1, PBL
CCRF-CEM [21] = assay: Intracellular concentration of metabolites (ABC + proABC + CBV) from 2-3 hrs in CEM cells after incubation with the compound (10 uM); type: functional, cell-based; conditions: Homo sapiens; outline: as §2
Human alphaherpesvirus 1 [22] = assay: Effective concentration against thymidine kinase competent herpes simplex virus (HSV-1) in […]; type: functional, organism-based
Outline: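 Confluent HEL cell cultures inoculated with 100 CCID50 of HSV-1 (KOS), HSV-2 (G) or HSV-1 TK- (B2006, VMW-1837); after 1 h adsorption, residual virus removed and cells incubated with varying compound concentrations; cytopathicity recorded once complete in virus controls; EC50 = concentration inhibiting HSV-induced cytopathicity by 50%.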

Human alphaherpesvirus 2 = assay: Effective concentration against thymidine kinase competent herpes simplex virus (HSV-2) in […]
HEL = assay: Cytostatic concentration required to inhibit HEL cell proliferation; type: functional; conditions: Homo sapiens
Outline: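 HEL cell proliferation measured in presence of compound; CC50 = 50% cytostatic concentration inhibiting HEL cell proliferation by 50%.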

Human alphaherpesvirus 1 [23] = assay: Effective concentration against thymidine kinase deficient herpes simplex virus (HSV-1) in VMW-1837 strain; conditions: Human alphaherpesvirus 1, VMW-1837
CCRF-CEM [24] = assay: Intracellular concentration of metabolites (CBVTP) from 35-38 hrs in CEM cells after incubation with the compound (10 uM); type: functional, cell-based; conditions: Homo sapiens; outline: as §2
[25] = system: Human immunodeficiency virus 1; assay: Effective concentration against human immunodeficiency virus type 1 in CEM cells; type: functional, organism-based; conditions: Human immunodeficiency virus 1, CCRF-CEM
Outline: (§4)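 HIV-1- and HIV-2-induced cytopathicity in CEM cell cultures, scored at day 4 by microscopic examination of virus-induced giant cell formation; EC50 = concentration inhibiting cytopathicity by 50%.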

[26] = system: Human immunodeficiency virus 2; assay: Effective concentration against human immunodeficiency virus type 2 (ROD) in CEM cells; type: functional, organism-based; conditions: Human immunodeficiency virus 2, CCRF-CEM; outline: as §4
[27] = system: Human immunodeficiency virus 2; assay: Effective concentration against human immunodeficiency virus type 2 in CEM cells; type: functional, organism-based; conditions: Human immunodeficiency virus 2, CCRF-CEM; outline: as §4
HepG2 [28] = assay: Cytostatic concentration required to inhibit Hep G2 cell proliferation; type: functional; conditions: Homo sapiens
Hepatitis B virus [29] = assay: Effective concentration againstHBV in Hep G2.2.15 cells; type: functional, organism-based, HepG2 2.2.15; conditions: Hepatitis B virus, HepG2 2.2.15; outline: as §3
[30] = Terminal elimination half-life in monkey after intravenous dosage; NA = not applicable; type: ADME, organism-based; conditions: cercopithecidae, in vivo; outline: as §1
Hepatitis B virus [31] = assay: Effective concentration against HBV in Hep G2.2.15 cells; type: functional, organism-based, HepG2 2.2.15; conditions: Hepatitis B virus, HepG2 2.2.15; outline: as §3
MT4 = assay: Cytostatic concentration required to inhibit MT-4 cell proliferation; type: functional, Homo sapiens
[32] = system: Human immunodeficiency virus 2; assay: Effective concentration against human immunodeficiency virus type 2 in MT-4 cells; type: functional, organism-based; conditions: Human immunodeficiency virus 2, MT4
[33] = system: Human immunodeficiency virus 1; assay: Effective concentration against human immunodeficiency virus type 1 in MT-4 cells; type: functional, organism-based, MT4
CCRF-CEM [34] = assay: Intracellular concentration of metabolites (CBV-MP) from 11-13 hrs in CEM cells after incubation with the compound (10 uM); type: functional, cell-based; conditions: Homo sapiens; outline: as §2
CCRF-CEM [35] = assay: Intracellular concentration of metabolites (ABC +CBV) from 2-3 hrs in CEM cells after incubation with the compound (10 uM); type: functional, cell-based; conditions: Homo sapiens; outline: as §2

Structure (SMILES) | Tmax [1] [h] | AUC [5] [nM·h] | half-life [7] [h] | CC50 (CCRF-CEM [8]) [µM] | EC50 (Human alphaherpesvirus 1 [10]) [µM] | AUC [11] [nM·h] | SI [12] | CC50 (C3H/3T3) [µM] | CC50 (HepG2 [16]; Homo sapiens, HepG2) [µM] | EC50 [18] [µM] | SI [19] | EC50 [20] [µM] | EC50 (Human alphaherpesvirus 1 [22]) [µM] | EC50 (Human alphaherpesvirus 2) [µM] | CC50 (HEL) [µM] | EC50 (Human alphaherpesvirus 1 [23]) [µM] | EC50 [25] [µM] | EC50 [26] [µM] | CC50 (HepG2 [28]) [µM] | EC50 (Hepatitis B virus [29]) [µM] | other results
CCOC(=O)[C@H](C)NP(=O)(OC[C@@H]1C=C[C@H](n2cnc3c(NC4CC4)nc(N)nc32)C1)Oc1ccccc1 (stereo not given in full) | 0.8 | 700 | 0.4 | – | – | – | – | – | – | – | – | – | – | – | – | – | – | – | – | – | half-life [2]: 6.6 min; bioavailability [3]: 22%; AUC [4]: 2700 nM·h; clearance [6]: 6.8 L/h/kg
Nc1nc(NC2CC2)c2ncn([C@H]3C=C[C@@H](COP(=O)(O)O)C3)c2n1 | 1.3 | – | – | 13 | 20 | 400 | 150 | > 4 | 17 | 1.6 | 190 | 0.008 | 20 | 20 | 110 | 20 | 0.07 | 0.09 | – | – | Concentration (pmol/10E9 cells) (CCRF-CEM [9]): 12400; EC50 (Hepatitis B virus [13]): 0.55 µM; Concentration (pmol/10E9 cells) (CCRF-CEM [14]): 3490; T1/2 [15]: Not Active; Concentration (pmol/10E9 cells) (CCRF-CEM [17]): 280; Concentration (pmol/10E9 cells) (CCRF-CEM [21]): 5000; Concentration (pmol/10E9 cells) (CCRF-CEM [24]): 3020
Nc1nc2c(ncn2[C@H]2C=C[C@@H](CO)C2)c(=O)[nH]1 [CARBOVIR] | 4.7 | 400 | 6 | 160 | 50 | 700 | 68 | > 20 | 150 | 6 | – | 0.03 | 5 | 8 | 15 | 13 | 2 | 2.3 | 150 | 10 | EC50 [27]: 2.3 µM; T1/2 [30]: Not Active; EC50 (Hepatitis B virus [31]): 10.5 µM
COC(=O)[C@@H](C)NP(=O)(OC[C@@H]1C=C[C@H](n2cnc3c(O)nc(N)nc32)C1)Oc1ccccc1 (stereo not given in full) | – | – | – | 78 | > 800 | – | 26 | > 20 | 200 | 8.8 | 41 | 0.2 | 480 | 480 | 160 | 480 | 1.3 | 3 | – | 0.51 | –
C[C@@H](NP(=O)(O)OC[C@@H]1C=C[C@H](n2cnc3c(NC4CC4)nc(N)nc32)C1)C(=O)O | 1.3 | 2600 | 0.8 | 8.6 | – | 9200 | – | – | – | – | – | – | – | – | – | – | 1.2 | – | 11 | – | CC50 (MT4; Homo sapiens, MT4): 2.1 µM; EC50 [32]: 3.4 µM; EC50 ([33]; Human immunodeficiency virus 1, MT4): 6.6 µM; T1/2 [30]: Not Active; EC50 (Hepatitis B virus [31]): 5 µM
Nc1nc(NC2CC2)c2ncn([C@H]3C=C[C@@H](CO)C3)c2n1 [ABACAVIR] | 3 | 6000 | 2.6 | 78 | 900 | 6000 | 26 | > 20 | – | 8.8 | 41 | 0.2 | 900 | 900 | 200 | 320 | 1.9 | 3 | 110 | 5.6 | EC50 [27]: 3 µM; Concentration (pmol/E109 cells) (CCRF-CEM [34]): 108; Concentration (pmol/E109 cells) (CCRF-CEM [14]): 42; CC50 (MT4): 192 µM and 89 µM; CC50 (HepG2 [16]): 17 µM and 110 µM; Concentration (pmol/E109 cells) (CCRF-CEM [17]): 5.8; EC50 [32]: 7.3 µM; EC50 ([33]; mt4): 5.9 µM and 2.15 µM; Concentration (pmol/E109 cells) (CCRF-CEM [35]): 762; T1/2 [30]: Not Active; Concentration (pmol/E109 cells) (CCRF-CEM [24]): 82; EC50 (Hepatitis B virus [31]): 5.6 µM
